An excerpt weighted towards active compounds, which were near 2.8% of everything screened.
NPY1 pot ag: NPY-Y1 receptor potentiators or agonists, primary screen, cell-based; actives 0.37% (n = 220,000); NPY-Y1 expressing cells, potentiator/agonist activation; Neuropeptide Y receptor type 1 (Homo sapiens), P25929; activation, % at 3.6 µM; AID 1304, 2008; in the data active = activation above about 33%, passing the limit was not always enough;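 note: cells stimulated with NPY at EC10 then isoproterenol at EC100; 0% = low agonist plus stimulus and 100% = saturating agonist plus stimulus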
EP2 mod: EP2 receptor modulators, cAMP readout, primary screen, cell-based, HTRF cAMP, PGE2 stimulation | actives 0.83% (n = 260,000) | Prostaglandin E2 receptor EP2 subtype (Homo sapiens), P43116 | AID 940, 2007 | induction, % at 25 µM | EP2-expressing cells, cAMP HTRF FRET, PGE2 co-stimulation;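 active = compounds whose cAMP rise, as percent of the full-agonist control response, exceeds 60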;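 note: rat C6 glioma line stably carrying human EP2 under a CMV promoter; the protocol text gives 20 µM as final concentration; 100% = response of wells given 1 µM PGE2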
Target sequence (P43116 whole entry, looked up): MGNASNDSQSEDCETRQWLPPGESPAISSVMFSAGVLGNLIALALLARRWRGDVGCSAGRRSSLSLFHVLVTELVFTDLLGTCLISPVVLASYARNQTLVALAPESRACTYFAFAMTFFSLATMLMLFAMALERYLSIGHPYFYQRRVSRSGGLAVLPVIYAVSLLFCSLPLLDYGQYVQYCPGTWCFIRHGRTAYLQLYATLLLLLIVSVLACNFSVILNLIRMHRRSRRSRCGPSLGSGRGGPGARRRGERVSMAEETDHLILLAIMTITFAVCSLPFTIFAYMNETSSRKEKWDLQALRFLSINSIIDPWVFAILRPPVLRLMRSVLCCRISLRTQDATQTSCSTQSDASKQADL
EP2 antag: human EP2 receptor antagonists, primary screen, TR-FRET cAMP, C6 glioma cells; Prostaglandin E2 receptor EP2 subtype (Homo sapiens), P43116; C6 glioma cells expressing human EP2; cells stimulated with saturating PGE2; inhibition, % at 25 µM; actives 0.52% (n = 260,000); AID 1422, 2008;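 active = percent inhibition above 40 after rounding to a whole number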;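 note: rat C6 glioma host cells with rolipram phosphodiesterase inhibitor present; the protocol text gives 20 µM as final concentration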
NPY-Y1 antag: NPY-Y1 receptor antagonists, primary screen, cell-based; Neuropeptide Y receptor type 1 (Homo sapiens), P25929; HEK293-CNG Y1 cells, membrane potential fluorescence; NPY at EC95, then isoproterenol; inhibition, % at 3.6 µM; actives 1% (n = 200,000);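 active = inhibition above the campaign mean inhibition of all tested compounds plus 3 SD, cut at about 20% in these data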;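 note: 0% = DMSO wells given NPY plus isoproterenol and 100% = isoproterenol alone without NPY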
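Assay system: HEK293 Y1/CNG channel cell line; Doses: single compound dose of 3.6 µM, 0.4% DMSO; Timing: dye 3 h, compound 60 min room temperature, stimulation 45 min; Technique: Membrane-potential fluorescent dye readout; Measure: % inhibition of NPY effect.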
NPY-Y2 antag: NPY-Y2 receptor antagonists, primary screen, cell-based; Neuropeptide Y receptor type 2 (Homo sapiens), P49146; NPY-Y2 expressing cells, antagonist mode; inhibition, % at 2.7 µM; actives 0.99% (n = 140,000); in the data active = inhibition above about 17%;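 note: 0% = vehicle with agonist challenge and 100% = reference antagonist with challenge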
Target sequence (P49146 whole entry, looked up): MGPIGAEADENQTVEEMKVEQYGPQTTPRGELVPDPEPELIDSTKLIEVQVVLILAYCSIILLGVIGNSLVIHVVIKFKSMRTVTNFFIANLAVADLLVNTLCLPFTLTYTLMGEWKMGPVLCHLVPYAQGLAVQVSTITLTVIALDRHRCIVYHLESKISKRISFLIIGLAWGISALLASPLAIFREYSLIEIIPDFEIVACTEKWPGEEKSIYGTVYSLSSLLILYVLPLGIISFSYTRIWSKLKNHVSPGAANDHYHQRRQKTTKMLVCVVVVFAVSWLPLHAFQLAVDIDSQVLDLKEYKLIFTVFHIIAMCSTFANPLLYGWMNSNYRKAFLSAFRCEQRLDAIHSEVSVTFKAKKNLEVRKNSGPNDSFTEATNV
NPY2 pot ag: NPY-Y2 potentiators or agonists, primary screen, cell-based; cells expressing NPY-Y2, potentiator/agonist read-out; actives 0.45% (n = 220,000); AID 1359, 2008; Neuropeptide Y receptor type 2 (Homo sapiens), P49146; activation, % at 3.6 µM; in the data active = activation above about 27%;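 note: cells stimulated with NPY near EC25 plus isoproterenol at EC100; 0% = vehicle plus submaximal agonist and 100% = vehicle plus saturating agonist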
NPY-Y1 confirm: NPY-Y1 potentiators or agonists, confirmation, cell-based; shares compounds with NPY1 pot ag; cell-based NPY-Y1 potentiator/agonist assay; activation, % at 3.6 µM; actives 20% (n = 280); in the data active = activation above about 45%;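 note: cells challenged with NPY at its EC10 plus isoproterenol stimulus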
NPY-Y2 counter: NPY-Y2 potentiators or agonists, counter-screen for NPY-Y1 potentiator project, cell-based, fluorescence. shares compounds with NPY1 pot ag. HEK293-CNG cells, membrane-potential fluorescence (FLIPR), 1536-well. activation, % at 3.6 µM. actives 20% (n = 280). AID 1649, 2009; in the data active = activation above about 33%
NPY-Y1 agonist: NPY-Y1 direct agonists without NPY, confirmation, counter-screen for NPY-Y1 potentiator project, cell-based, fluorescence | HEK293 Y1-CNGC, membrane potential fluorescence, agonist mode | activation, % at 3.6 µM | actives 50% (n = 280) | AID 1697, 2009 | shares compounds with NPY1 pot ag;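 active = percent activation above the mean of DMSO-only control wells plus 3 SD of those wells, cut at about 18% in these data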;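 note: cells challenged with isoproterenol plus Ro 20-1724 with no NPY in test wells; Y1 agonism lowers isoproterenol-driven cAMP and reduces probe fluorescence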
NPY-Y2 ag: NPY-Y2 direct agonists without NPY, counter-screen for NPY-Y1 potentiator project, cell-based, fluorescence. AID 1698, 2009. HEK293 Y2-CNGC, membrane potential fluorescence, agonist mode. activation, % at 3.6 µM. actives 67% (n = 280). shares compounds with NPY1 pot ag;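 active = activation above the solvent-only control wells' mean plus 3 SD, cut at about 11% in these data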;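 note: 0% = DMSO with isoproterenol and 100% = 40 nM NPY maximal response; agonism lowers cAMP so well fluorescence drops in active wells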
CNGC inh 2: CNGC cAMP sensor activity inhibitors, counter-screen for NPY-Y1 potentiator/agonist project, cell-based, HEK293-CNG parental, membrane potential fluorescence, Y1 set; shares compounds with NPY1 pot ag; isoproterenol cAMP; inhibition, % at 3.6 µM; actives 42% (n = 280);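 active = inhibition above the mean of stimulated solvent-only control wells plus 3 SD, cut at about 22% in these data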;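 note: 0% = isoproterenol-stimulated DMSO wells and 100% = unstimulated DMSO wells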
* marks the source's active call; other numbers are inactive results; nt = no result shown.

SMILES | NPY1 pot ag | EP2 mod | EP2 antag | NPY-Y1 antag | NPY-Y2 antag | NPY2 pot ag | NPY-Y1 confirm | NPY-Y2 counter | NPY-Y1 agonist | NPY-Y2 ag | CNGC inh 2
Cc1ccc(-c2nnn(CC(=O)N(CC(=O)NC3CCCC3)C3CCCCC3)n2)cc1 | nt | -12 | 6 | nt | nt | nt | nt | nt | nt | nt | nt
COc1cccc(NC(=O)c2ccc(NCCCN3CC(C)CC(C)C3)c([N+](=O)[O-])c2)c1 (centres undefined) | 38* | -59 | 6 | -1 | nt | 16 | 43 | 26 | 16 | 14* | 31*
CCN1CCCC1CNC(=O)c1ccc(Sc2ccccc2Cl)c([N+](=O)[O-])c1 (centres undefined) | 36* | -73 | 7 | 6 | nt | 23 | 32 | 23 | 23* | 30* | 34*
CCOC(=O)C(C)(C)N(Cc1cccc(C)c1)S(=O)(=O)c1ccc(Cl)c([N+](=O)[O-])c1 | 66* | 16 | 9 | -9 | -3 | 27 | 34 | 29 | 39* | 31* | 46*
O=C(N1CCC(NC(=O)C23CC4CC(CC(C4)C2)C3)CC1)N1c2ccccc2Sc2ccccc21 | nt | 5 | 9 | nt | nt | nt | nt | nt | nt | nt | nt
OCCC1CN(CC#Cc2ccccc2)CCN1C1CCCC1 (centres undefined) | 102* | -22 | 9 | 3 | nt | -8 | -7 | -2 | -7 | -4 | -1
Cc1ccc(S(=O)(=O)NCC2COc3ccccc3O2)cc1 (centres undefined) | -36 | -11 | 12 | 8 | 7 | -10 | nt | nt | nt | nt | nt
Cc1ccn2c(c1)nc(=O)c1c(=O)[nH]c3ccccc3c12 | nt | 6 | 13 | nt | nt | nt | nt | nt | nt | nt | nt
CCOC(=O)Cn1nnnc1C(C(C)C)N(Cc1cc2c(C)cc(C)cc2[nH]c1=O)C1CCCCC1 (centres undefined) | nt | 5 | 14 | nt | nt | nt | nt | nt | nt | nt | nt
Brc1ccc(C=Nc2ccc(Nc3ccccc3)cc2)s1 | 40* | 41 | 7 | 0 | 2 | 16 | 2 | 2 | 9 | 17* | 8
CC(C)c1ccc2c(c1)CCC1C(C)(CN)CCCC21C (centres undefined) | 47* | 0 | 11 | nt | nt | 33 | 48* | 42* | 34* | 40* | 22
COC(=O)c1c(NC(=O)CC2SC(N)=NC2=O)sc2c1CCC(C)C2 (centres undefined) | -3 | 2 | 8 | -1 | 1 | -3 | nt | nt | nt | nt | nt
COc1ccccc1-n1c(C)nnc1SCC(=O)Nc1ccccc1 | nt | -28 | 9 | nt | nt | nt | nt | nt | nt | nt | nt
O=[N+]([O-])c1cc(S(=O)(=O)N2CCCCCC2)ccc1Cl | 41* | 16 | 5 | -2 | nt | 31 | 16 | 22 | 16 | 22* | 56*
CCOC(=O)c1cnc(SC)nc1NCCOC | -4 | -18 | 5 | -6 | nt | -12 | nt | nt | nt | nt | nt
CC1N(C)c2cc(NC(=O)c3ccco3)c(P(=O)(Nc3ccc([N+](=O)[O-])cc3)N3CCOCC3)cc2C1(C)C (centres undefined) | 37* | -21 | 6 | -9 | nt | 22 | 37 | 25 | 17 | 29* | 24*
COC(=O)c1ccc(C2SCC(=O)N2Cc2ccco2)cc1 (centres undefined) | nt | -29 | 13 | nt | nt | nt | nt | nt | nt | nt | nt
CSc1nc(Nc2ccccc2)c2ccccc2n1 | nt | -38 | 11 | nt | nt | nt | nt | nt | nt | nt | nt
CCN(CC)C(=O)C1CCCN(Cc2nc(-c3cccs3)no2)C1 (centres undefined) | -10 | -7 | 6 | 2 | nt | -11 | nt | nt | nt | nt | nt
Cn1c(C(C#N)C2=C(Cl)C(=O)N(c3ccccc3)C2=O)nc2ccccc21 (centres undefined) | 36* | -13 | 4 | -17 | -7 | 30 | 71* | 60* | 83* | 72* | 58*
O=C(NC(N1CCCC1)C(Cl)(Cl)Cl)c1ccccc1 (centres undefined) | -1 | 8 | 10 | 0 | 4 | -4 | nt | nt | nt | nt | nt
CCOc1cc(C2C(C(=O)OC)=C(c3ccccc3)Nc3ncnn32)ccc1OC (centres undefined) | nt | -2 | 3 | nt | nt | nt | nt | nt | nt | nt | nt
COc1ccc(-c2ccc(CN(Cc3ccc4c(c3)OCO4)CC(C)O)cc2)cc1 (centres undefined) | nt | -60 | 4 | nt | nt | nt | nt | nt | nt | nt | nt
Cc1cc(OC(F)F)ccc1NC(=O)Nc1ccc([N+](=O)[O-])cc1 | 59* | -4 | 10 | -13 | -6 | 29 | 36 | 29 | 25* | 28* | 31*
COc1cccc(C2(NC(=O)Cc3nc4nc(C)cc(=O)n4[nH]3)CCCC2)c1 | nt | -10 | 5 | nt | nt | nt | nt | nt | nt | nt | nt
SMILES | NPY1 pot ag | EP2 mod | EP2 antag | NPY-Y1 antag | NPY-Y2 antag | NPY2 pot ag | NPY-Y1 confirm | NPY-Y2 counter | NPY-Y1 agonist | NPY-Y2 ag | CNGC inh 2
CS(=O)(=O)N1CCC(c2ccc3c(c2)OCO3)CC1 | nt | -41 | 4 | nt | nt | nt | nt | nt | nt | nt | nt
Cc1ccc(NC(=O)COC(=O)c2ccc([N+](=O)[O-])o2)cc1S(=O)(=O)N1CCCCC1 | 41* | -70 | 8 | 9 | nt | 5 | -7 | -2 | -14 | -4 | 5
NS(=O)(=O)c1cc(C(=O)NCCc2ccccn2)ccc1Cl | 96* | -5 | 8 | nt | nt | -2 | 6 | -1 | -5 | -4 | 3
COc1ccc2c(c1)c(/C=N/Nc1nc3ccccc3[nH]1)c(C)n2C | 42* | -34 | 49* | nt | nt | 29 | 60* | 47* | 42* | 50* | 36*
COCCn1c(=N)c(C(=O)NCc2ccco2)cc2c(=O)n3ccccc3nc21 | 13 | -9 | 8 | 9 | 9 | 8 | nt | nt | nt | nt | nt
Cc1cc(C)cc(OCC(O)CN2CCN(Cc3ccc4c(c3)OCO4)CC2)c1 (centres undefined) | 50* | -57 | 6 | -2 | nt | 11 | -15 | -4 | -3 | 8 | -11

Screens: PubChem BioAssay, several laboratories
